Source: ChEMBL document CHEMBL1158120, “Cytotoxic oxygenated triterpenoid saponins from Symplocos chinensis” (J Nat Prod, 2006)

What was measured:
Assay type in all cases: functional, cell-based
HCT-8 = test: Cytotoxicity against human HCT8 cells by MTT assay
Outline: (§1)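 MTT read-out of tumour-cell viability. IC50 values in µM are reported as means of three independent experiments.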

Bel-7402 = test: Cytotoxicity against human Bel-7402 cells by MTT assay; outline: as §1
BGC-823 = test: Cytotoxicity against human BGC-823 cells by MTT assay; outline: as §1
A549 = test: Cytotoxicity against human A549 cells by MTT assay; outline: as §1
A2780 = test: Cytotoxicity against human A2780 cells by MTT assay; outline: as §1

SMILES | IC50 (HCT-8) [µM] | IC50 (Bel-7402) [µM] | IC50 (BGC-823) [µM] | IC50 (A549) [µM] | IC50 (A2780) [µM]
CCCCOC(=O)[C@H]1O[C@@H](O[C@H]2CC[C@]3(C)[C@H]4CC=C5[C@@H]6CC(C)(C)C[C@H](OC(=O)/C=C(/C)CCC=C(C)C)[C@]6(CO)[C@H](O)[C@H](O)[C@@]5(C)[C@]4(C)CC[C@H]3C2(C)C)[C@H](O[C@@H]2O[C@H](CO)[C@@H](O)[C@H](O)[C@H]2O)[C@@H](O)[C@@H]1O[C@@H]1O[C@@H](CO)[C@H](O)[C@H]1O [SYMPLOCOSOSIDE F] | 4 | > 10 | > 10 | > 10 | > 10
CCC(C)C(=O)O[C@H]1[C@H](OC(=O)/C=C(/C)CCC=C(C)C)C(C)(C)C[C@H]2C3=CC[C@@H]4[C@@]5(C)CC[C@H](O[C@@H]6O[C@H](C(=O)O)[C@@H](O[C@@H]7O[C@@H](CO)[C@H](O)[C@H]7O)[C@H](OC(C)=O)[C@H]6O[C@@H]6O[C@H](CO)[C@@H](O)[C@H](O)[C@H]6O)C(C)(C)[C@@H]5CC[C@@]4(C)[C@]3(C)[C@@H](O)[C@@H](O)[C@]21CO (stereo not given in full) [SYMPLOCOSOSIDE G] | 2 | 1.8 | 1.9 | 2.1 | 1.4
CCC(C)C(=O)O[C@H]1[C@H](OC(=O)/C=C(\C)CCC=C(C)C)C(C)(C)C[C@H]2C3=CC[C@@H]4[C@@]5(C)CC[C@H](O[C@@H]6O[C@H](C(=O)O)[C@@H](O[C@@H]7O[C@@H](CO)[C@H](O)[C@H]7O)[C@H](OC(C)=O)[C@H]6O[C@@H]6O[C@H](CO)[C@@H](O)[C@H](O)[C@H]6O)C(C)(C)[C@@H]5CC[C@@]4(C)[C@]3(C)[C@@H](O)[C@@H](O)[C@]21CO (stereo not given in full) [SYMPLOCOSOSIDE H] | 2.1 | 2.6 | 2.5 | 2.7 | 1.4
CCC(C)C(=O)O[C@H]1[C@H](OC(=O)/C=C(/C)CCC=C(C)C)C(C)(C)C[C@H]2C3=CC[C@@H]4[C@@]5(C)CC[C@H](O[C@@H]6O[C@H](C(=O)OC)[C@@H](O[C@@H]7O[C@@H](CO)[C@H](O)[C@H]7O)[C@H](OC(C)=O)[C@H]6O[C@@H]6O[C@H](CO)[C@@H](O)[C@H](O)[C@H]6O)C(C)(C)[C@@H]5CC[C@@]4(C)[C@]3(C)[C@@H](O)[C@@H](O)[C@]21CO (stereo not given in full) [SYMPLOCOSOSIDE I] | 1.7 | 2.7 | > 10 | > 10 | 3.2
CC(=O)O[C@@H]1[C@@H](O[C@@H]2O[C@H](CO)[C@@H](O)[C@H](O)[C@H]2O)[C@H](O[C@H]2CC[C@]3(C)[C@H]4CC=C5[C@@H]6CC(C)(C)[C@@H](OC(=O)/C=C(/C)CCC=C(C)C)[C@H](OC(=O)c7ccccc7)[C@]6(CO)[C@H](O)[C@H](O)[C@@]5(C)[C@]4(C)CC[C@H]3C2(C)C)O[C@H](C(=O)O)[C@H]1O[C@@H]1O[C@@H](CO)[C@H](O)[C@H]1O [SYMPLOCOSOSIDE J] | 2.1 | 1.7 | 1.8 | 3 | 1.4
COC(=O)[C@H]1O[C@@H](O[C@H]2CC[C@]3(C)[C@H]4CC=C5[C@@H]6CC(C)(C)[C@@H](OC(=O)/C=C(/C)CCC=C(C)C)[C@H](OC(=O)c7ccccc7)[C@]6(CO)[C@H](O)[C@H](O)[C@@]5(C)[C@]4(C)CC[C@H]3C2(C)C)[C@H](O[C@@H]2O[C@H](CO)[C@@H](O)[C@H](O)[C@H]2O)[C@@H](OC(C)=O)[C@@H]1O[C@@H]1O[C@@H](CO)[C@H](O)[C@H]1O [SYMPLOCOSOSIDE K] | 2.4 | 5.1 | > 10 | 4 | 0.8
CC(=O)O[C@@H]1[C@@H](O[C@@H]2O[C@H](CO)[C@@H](O)[C@H](O)[C@H]2O)[C@H](O[C@H]2CC[C@]3(C)[C@H]4CC=C5[C@@H]6CC(C)(C)[C@@H](OC(=O)/C=C(/C)CCC=C(C)C)[C@H](OC(=O)C(C)C)[C@]6(CO)[C@H](O)[C@H](O)[C@@]5(C)[C@]4(C)CC[C@H]3C2(C)C)O[C@H](C(=O)O)[C@H]1O[C@@H]1O[C@@H](CO)[C@H](O)[C@H]1O [SYMPLOCOSOSIDE L] | 1.7 | 2.7 | > 10 | > 10 | 2.4
CC(=O)O[C@@H]1[C@@H](O[C@@H]2O[C@H](CO)[C@@H](O)[C@H](O)[C@H]2O)[C@H](O[C@H]2CC[C@]3(C)[C@H]4CC=C5[C@@H]6CC(C)(C)[C@@H](OC(=O)/C=C(\C)CCC=C(C)C)[C@H](OC(=O)C(C)C)[C@]6(CO)[C@H](O)[C@H](O)[C@@]5(C)[C@]4(C)CC[C@H]3C2(C)C)O[C@H](C(=O)O)[C@H]1O[C@@H]1O[C@@H](CO)[C@H](O)[C@H]1O [SYMPLOCOSOSIDE M] | 2.7 | 3.8 | > 10 | > 10 | 2.3
CCC(C)C(=O)O[C@H]1[C@H](OC(=O)/C=C/c2ccccc2)C(C)(C)C[C@H]2C3=CC[C@@H]4[C@@]5(C)CC[C@H](O[C@@H]6O[C@H](C(=O)O)[C@@H](O)[C@H](O)[C@H]6O[C@@H]6O[C@H](CO)[C@@H](O)[C@H](O)[C@H]6O)C(C)(C)[C@@H]5CC[C@@]4(C)[C@]3(C)[C@@H](O)[C@@H](O)[C@]21CO (stereo not given in full) [SYMPLOCOSOSIDE N] | 1.8 | 1.7 | > 10 | > 10 | 3.2
CC(=O)O[C@@H]1[C@@H](O[C@@H]2O[C@H](CO)[C@@H](O)[C@H](O)[C@H]2O)[C@H](O[C@H]2CC[C@]3(C)[C@H]4CC=C5[C@@H]6CC(C)(C)C[C@H](OC(=O)/C=C(/C)CCC=C(C)C)[C@]6(CO)[C@H](O)[C@H](O)[C@@]5(C)[C@]4(C)CC[C@H]3C2(C)C)O[C@H](C(=O)O)[C@H]1O[C@@H]1O[C@@H](CO)[C@H](O)[C@H]1O [SYMPLOCOSOSIDE O] | 1.7 | 2.4 | > 10 | > 10 | > 10
CCC(C)C(=O)O[C@H]1[C@H](OC(=O)c2ccccc2)C(C)(C)C[C@H]2C3=CC[C@@H]4[C@@]5(C)CC[C@H](O[C@@H]6O[C@H](C(=O)O)[C@@H](O[C@@H]7O[C@@H](CO)[C@H](O)[C@H]7O)[C@H](OC(C)=O)[C@H]6O[C@@H]6O[C@H](CO)[C@@H](O)[C@H](O)[C@H]6O)C(C)(C)[C@@H]5CC[C@@]4(C)[C@]3(C)[C@@H](O)[C@@H](O)[C@]21CO (stereo not given in full) [SYMPLOCOSOSIDE P] | > 10 | > 10 | > 10 | > 10 | 3.3
CCOC(=O)[C@H]1O[C@@H](O[C@H]2CC[C@]3(C)[C@H]4CC=C5[C@@H]6CC(C)(C)[C@@H](OC(=O)/C=C(/C)CCC=C(C)C)[C@H](OC(=O)C(C)CC)[C@]6(CO)[C@H](O)[C@H](O)[C@@]5(C)[C@]4(C)CC[C@H]3C2(C)C)[C@H](O[C@@H]2O[C@H](CO)[C@@H](O)[C@H](O)[C@H]2O)[C@@H](O)[C@@H]1O[C@@H]1O[C@@H](CO)[C@H](O)[C@H]1O (stereo not given in full) [SYMPLOCOSOSIDE Q] | > 10 | > 10 | > 10 | > 10 | 5.5
CCC(C)C(=O)O[C@H]1[C@H](OC(=O)/C=C(/C)CCC=C(C)C)C(C)(C)C[C@H]2C3=CC[C@@H]4[C@@]5(C)CC[C@H](O[C@@H]6O[C@H](C(=O)O)[C@@H](O)[C@H](O)[C@H]6O[C@@H]6O[C@H](CO)[C@@H](O)[C@H](O)[C@H]6O)C(C)(C)[C@@H]5CC[C@@]4(C)[C@]3(C)[C@@H](O)[C@@H](O)[C@]21CO (stereo not given in full) [SYMPLOCOSOSIDE R] | 4.4 | 4.1 | > 10 | > 10 | 1.9
CCC(C)C(=O)O[C@H]1[C@H](OC(=O)/C=C/c2ccccc2)C(C)(C)C[C@H]2C3=CC[C@@H]4[C@@]5(C)CC[C@H](O[C@@H]6O[C@H](CO)[C@@H](O[C@@H]7O[C@@H](CO)[C@H](O)[C@H]7O)[C@H](O)[C@H]6O[C@@H]6O[C@H](CO)[C@@H](O)[C@H](O)[C@H]6O)C(C)(C)[C@@H]5CC[C@@]4(C)[C@]3(C)[C@@H](O)[C@@H](O)[C@]21CO (stereo not given in full) [SYMPLOCOSOSIDE X] | 1.7 | 1.8 | > 10 | 2.1 | 1.6
CCC(C)C(=O)O[C@H]1[C@H](OC(=O)/C=C/c2ccccc2)C(C)(C)C[C@H]2C3=CC[C@@H]4[C@@]5(C)CC[C@H](O[C@@H]6O[C@H](CO)[C@@H](O[C@@H]7O[C@@H](CO)[C@H](O)[C@H]7O)[C@H](OC(C)=O)[C@H]6O[C@@H]6O[C@H](CO)[C@@H](O)[C@H](O)[C@H]6O)C(C)(C)[C@@H]5CC[C@@]4(C)[C@]3(C)[C@@H](O)[C@@H](O)[C@]21CO (stereo not given in full) [SYMPLOCOSOSIDE Y] | > 10 | > 10 | > 10 | > 10 | 3.4
